Assay outcomes from PubChem BioAssay.
An excerpt weighted towards active compounds, which were near 1.7% of everything screened.
CASP6 VEID inh = inhibitors of human caspase-6. P55212. purified caspase-6, Z-VEID-R110 cleavage fluorescence. actives 0.53% (n = 350,000). AID 686996. inhibition, % at 12.5 µM;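 active means mean inhibition across replicates at least about 35%, with every replicate also reaching that limit, limit read from the data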;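 further: 0% = median of neutral control wells and 100% = no fluorescence left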
LMPTP inh = blocks human LMPTP phosphatase. P24666. recombinant LMPTP-A, OMFP fluorogenic substrate, fluorescence intensity. inhibition, % at 20 µM. actives 0.22% (n = 360,000);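 active means compounds that cut the enzyme signal by at least half of the control window in the single-dose screen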;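 further: plate controls were DMSO wells with enzyme plus substrate for no effect and substrate without enzyme for full effect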
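Test system: LMPTP-A phosphatase enzyme; input: 0.625 nM LMPTP-A final; reagent: OMFP substrate, 400 µM final; compound dosing: 20 µM single dose, 3% DMSO; incubation: 50 min dark incubation at room temperature; measured by: endpoint fluorescence intensity from OMFP dephosphorylation; measure: % inhibition relative to no-enzyme and uninhibited control wells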
STEP inh = blocks human striatal-enriched tyrosine phosphatase; recombinant STEP, OMFP fluorogenic substrate, fluorescence; AID 588621; P54829; inhibition, % at 20 µM; actives 0.25% (n = 360,000);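 active means inhibition at 20 µM, scaled per plate between control wells, above about 37%, limit read from the data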;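 further: 0% = DMSO with enzyme and substrate and 100% = substrate only without enzyme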
Target sequence (P54829 whole entry, looked up): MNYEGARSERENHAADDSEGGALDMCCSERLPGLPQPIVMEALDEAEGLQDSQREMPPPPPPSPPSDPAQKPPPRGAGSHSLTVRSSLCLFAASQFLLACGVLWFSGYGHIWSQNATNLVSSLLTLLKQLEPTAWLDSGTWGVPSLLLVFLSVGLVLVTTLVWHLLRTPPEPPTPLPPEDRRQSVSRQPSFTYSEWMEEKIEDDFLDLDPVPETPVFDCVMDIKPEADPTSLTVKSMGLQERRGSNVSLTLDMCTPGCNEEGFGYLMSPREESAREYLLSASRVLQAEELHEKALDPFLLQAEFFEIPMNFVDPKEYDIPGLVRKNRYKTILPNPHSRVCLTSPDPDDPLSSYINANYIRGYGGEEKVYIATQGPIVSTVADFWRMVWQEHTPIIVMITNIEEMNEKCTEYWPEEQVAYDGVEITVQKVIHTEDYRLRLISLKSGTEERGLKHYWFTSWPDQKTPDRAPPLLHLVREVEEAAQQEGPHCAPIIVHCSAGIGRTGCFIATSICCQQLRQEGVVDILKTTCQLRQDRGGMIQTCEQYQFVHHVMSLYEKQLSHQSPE
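System: isolated STEP enzyme; schedule: 20 min enzyme reaction at room temperature, protected from light; medium: Bis-Tris buffer pH 6.0, 2.5 mM DTT, 0.005% Tween 20; signal: fluorescence, 480/540 nm; dosing: single compound dose of 20 µM, 1% DMSO final; also added: OMFP substrate, 25 µM final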
SUMO1-SIM PPI = alters human SUMO1 binding to SIM partners; AID 602429; SUMO1 binding to a labelled peptide, TR-FRET, 1 h; P63165; actives 0.33% (n = 360,000); inhibition, % at 20 µM; in the data active means inhibition above about 37%
Target sequence (P63165 whole entry, looked up): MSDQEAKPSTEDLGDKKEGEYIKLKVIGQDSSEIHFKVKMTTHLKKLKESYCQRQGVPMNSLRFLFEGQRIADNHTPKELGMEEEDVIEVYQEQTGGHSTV
Scp-1 inhibitor = inhibitors of human Scp-1 phosphatase. actives 0.88% (n = 340,000). inhibition, % at 20 µM. Q9GZU7. Recombinant Scp1, phosphopeptide, malachite green phosphate absorbance. AID 493091;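 active means inhibition above about 50% at 20 µM, limit read from the data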;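 further: plate controls were DMSO wells with enzyme for no effect and wells lacking enzyme for full effect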
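Test system: SCP-1 catalytic domain; Buffer or medium: Acidic Tris acetate buffer with magnesium and detergent; Also added: Phosphorylated 17-residue peptide substrate; Compound: single 20 µM dose, 1% DMSO; Schedule: enzyme reaction 45 min at room temperature, colour 5 min, stabilisation 30 min; Signal: Phosphate-binding colour reagent, absorbance read at 630 nm.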
DNMT1 inh = inhibitors of human DNMT1 | P26358 | DNMT1 molecular beacon, Hinp1I cleavage, fluorescence | inhibition (reported as % activation of signal), % at 10 µM | actives 0.83% (n = 360,000); in the data active means inhibition above about 50%
Scp-1 conf = Scp-1 (human) inhibition, single-dose confirmed; shares compounds with Scp-1 inhibitor; recombinant SCP-1 catalytic domain, phosphate release, malachite green absorbance; inhibition, % at 20 µM; actives 61% (n = 2,500);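 further: plate controls were DMSO with enzyme for no effect and buffer wells lacking enzyme for full effect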
MG interference = interferes with malachite green readout, flagging false Scp-1 hits; Colorimetric interference counterscreen, malachite green absorbance 630 nm; apparent inhibition (interference), % at 20 µM; 2,500 tested, under 10 active; AID 540313; shares compounds with Scp-1 inhibitor;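 further: compounds added after enzyme reaction finished so only phosphate colour detection is probed; plate controls were DMSO wells with completed Scp-1 reaction for no effect and substrate wells lacking enzyme for full effect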
Scp1 DSF = Scp-1 (human) binding by thermal shift; shares compounds with Scp-1 inhibitor; Recombinant SCP1, Sypro Orange thermal shift Tm; thermal shift relative to vanadate control, % at 40 µM; actives 25% (n = 1,500);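 active means substances whose mean melting-temperature shift, as a percentage of the reference inhibitor's shift, reaches about 5.3%, limit read from the data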;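 further: 0% = Tm of DMSO wells and 100% = Tm with sodium orthovanadate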
* = called active by the depositor; / = no result given.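 How the source made its calls, unless noted: active means inhibition of at least 30% at 20 µM; inactive means the rest.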

SMILES	CASP6 VEID inh	LMPTP inh	STEP inh	SUMO1-SIM PPI	Scp-1 inhibitor	DNMT1 inh	Scp-1 conf	MG interference	others
O=C(C[C@H]1CC[C@H]2[C@@H](COC[C@@H](O)CN2C(=O)Nc2ccc(Cl)c(Cl)c2)O1)NC1CCC1	0.2	/	/	/	/	/	/	/
COCCNC(=O)C1c2ccccc2C(=O)N(CCOC)C1c1ccc(F)cc1 (stereo not given)	/	4.4	-0.7	3.5	52.2*	-1.5	3.5	-2.1
O=C(NCc1ccco1)c1ccc2c(=O)n(Cc3ccco3)c(SCC(=O)N3CCCC3)nc2c1	/	9.1	4.3	18.1	100.6*	29.7	70.0*	-13.4	Scp1 DSF=-21.8
O=c1c(OC2OC(CO)C(O)C(O)C2O)c(-c2ccc(O)c(O)c2)oc2cc(O)cc(O)c12 (stereo not given)	16.0	-0.3	-1.1	-5.0	-14.6	7.5	2.0	-2.4
CCCCC(=O)Nc1ccc(NC(=S)NC(=O)CC)cc1OC	/	0.2	-1.4	0.6	9.9	2.3	/	/
O=C(O)c1ccc(CSc2nc3ccc(NC(=O)c4ccccc4C(=O)O)cc3s2)cc1	26.9	6.0	23.5	-1.4	57.6*	4.0	43.1*	-20.5	Scp1 DSF=-9.6
Cc1ccc(CNC(=S)NC2CCCCC2)cc1	-1.2	0.1	0.0	-8.2	4.0	1.6	/	/
O=C(CSc1nc(-c2ccc(F)cc2)nc2c1Cc1ccccc1O2)Nc1ccc(C(=O)O)cc1	5.4	84.7*	96.1*	106.4*	102.1*	94.7*	/	/
O=C(CNC1CCCCCC1)Nc1ccccc1N1CCCCC1	/	-0.3	0.6	-1.1	89.9*	0.1	-9.0	-10.9
O=C(CCC(=O)Nc1cccc(Cl)c1)N/N=C/c1cc([N+](=O)[O-])ccc1O	1.5	0.1	1.7	-2.7	3.1	-1.1	/	/
COc1cc(Br)cc2cc(C(=O)N3CCN(C(=O)c4ccco4)CC3)c(=O)oc12	/	7.7	2.6	-2.6	56.4*	10.5	-7.1	-12.6
COc1ccc(/C=C(\C#N)C(=O)Nc2ccc3[nH]c(=O)[nH]c3c2)cc1	5.1	32.4	4.4	-2.1	110.8*	24.0	65.7*	-14.0	Scp1 DSF=-4.8
O=C(NC1CCSC1=O)c1cccc(C(=O)NC2CCSC2=O)c1 (stereo not given)	/	8.3	0.0	0.6	94.8*	2.9	64.8*	-18.1	Scp1 DSF=3.4
O=C(CSc1nc(-c2ccccc2)nc2c1Cc1ccccc1O2)Nc1ccc(C(=O)O)cc1	0.5	78.9*	87.3*	69.6*	90.2*	88.1*	/	/
CC(C)n1c(NCc2cccs2)nc2ccccc21	/	2.0	-2.0	-4.2	0.2	0.6	/	/
Cc1cccc(-n2nc3c(c2NC(=O)c2ccco2)CSC3)c1C	/	3.8	2.2	6.4	49.7	86.5*	/	/
Cc1ccccc1CSc1nnc(NC(=O)Cc2cccs2)s1	/	2.1	-2.7	3.0	22.9	29.8	/	/
Cc1ccc(-c2nc3ccc(C(=O)O)cc3nc2-c2ccc(C)cc2)cc1	/	-0.2	1.2	-23.9	60.9*	-0.6	26.5	-9.0
OCCC1CN(Cc2cn[nH]c2C2CCCCC2)CCN1C1CCCC1 (stereo not given)	-0.8	0.9	0.9	3.0	-9.1	-1.2	/	/
COc1ccc2[nH]cc(/C=C/c3cc[n+](C)cc3)c2c1	-57.1	3.7	-1.6	-60.3	58.2*	-6.3	-20.6	-18.1
C[N+]1(C2CCC3CCCC2C3O)CCCC1 (stereo not given)	/	-1.1	-3.4	2.0	92.8*	3.0	76.1*	-15.8	Scp1 DSF=-23.9
COC(=O)c1ccc(NC(=S)N2CCC(C(N)=O)CC2)cc1	2.0	0.6	10.0	3.1	68.3*	0.1	-6.2	-7.3
CN1CCC2(CC1)N=C(c1ccc(F)cc1)C(=S)N2C(=O)c1ccccc1	-3.6	-0.1	-1.7	2.0	-3.9	-2.5	/	/
COc1ccc(/C=N/NC(=O)CSc2ccccn2)cc1OC	-0.9	-0.4	-2.5	-6.3	7.6	0.4	/	/
CN(C1=NS(=O)(=O)c2ccccc21)c1ccc(OC(=O)c2ccccc2)cc1	-0.4	0.2	0.7	4.8	3.7	0.0	/	/
SMILES	CASP6 VEID inh	LMPTP inh	STEP inh	SUMO1-SIM PPI	Scp-1 inhibitor	DNMT1 inh	Scp-1 conf	MG interference	others
CC(C)Oc1ccc(C(=O)/C=C2/C(=O)Nc3ccccc32)cc1	-4.6	0.6	-1.5	-12.9	-10.6	-5.4	/	/
Cn1c(N)c(N=Cc2ccccc2)c(=O)n(C)c1=O	-1.9	-3.3	0.6	-4.3	-10.5	1.1	/	/
COc1cc(OC)cc(OC2(C)CCN(Cc3ccc(OC(C)C)cc3)C2)c1 (stereo not given)	2.2	-1.6	-1.6	2.7	/	-4.1	/	/
C=CCn1c(N)c(C(=O)Nc2cccc(C)c2)c2nc3ccccc3nc21	/	2.8	3.0	5.6	0.3	-47.2	/	/
CC(C)(C)c1ccc(CS(=O)(=O)CC(O)CN2CCCC2=O)cc1 (stereo not given)	-1.5	-1.5	2.3	-1.9	0.8	1.4	/	/
O=C(CSc1nnc(-c2ccncc2)n1-c1ccc(F)cc1)NC(=O)NCc1ccco1	5.7	6.6	4.9	-0.4	88.6*	67.5*	64.5*	-8.2	Scp1 DSF=-3.2
C[C@H](CO)N1C[C@H](C)[C@@H](CN(C)S(=O)(=O)c2cn(C)cn2)Oc2ccc(NC(=O)Nc3ccc(F)cc3)cc2C1=O	2.9	/	/	/	/	/	/	/
CC(=O)OCC(=O)Nc1ccc(N=Nc2ccccc2)cc1	1.8	0.8	1.3	-23.7	-13.1	-3.5	/	/
COc1cccc(-c2cc(=O)c3cc(NC(=O)c4ccccc4)ccc3[nH]2)c1	1.4	-2.1	-0.7	0.0	-1.3	6.0	/	/
CC(=O)c1ccc(N2CCN(S(=O)(=O)c3ccc4c(c3)C(Cl)(Cl)C(=O)N4)CC2)cc1	9.7	4.1	1.8	16.9	/	-2.6	/	/
C[C@@H]1CN([C@H](C)CO)C(=O)c2cc(NC(=O)C3CCCCC3)ccc2O[C@@H](C)CCCCO[C@H]1CN(C)C(=O)C1CCCCC1	-3.8	/	/	/	/	/	/	/
Cc1cccc(Nc2nnc(SCC(=O)c3c(N)n(C4CC4)c(=O)[nH]c3=O)s2)c1	1.2	2.1	-1.1	1.1	-3.3	2.0	/	/
Oc1ccc(N=Cc2ccc(O)c(O)c2)cc1	/	14.1	9.5	50.8*	3.2	65.4*	/	/
Cc1cccc(NC(=O)COc2ccc(/C=C\c3[nH]c(=O)[nH]c(=O)c3[N+](=O)[O-])cc2)c1	3.4	55.2*	20.6	19.9	78.7*	13.3	73.7*	-14.0	Scp1 DSF=5.5*
